PP1 counter: counter-screen for PP5 inhibitors: inhibitors of human PP1-alpha; P62136; purified PP1alpha, OMFP fluorescence; inhibition, % at 6.7 µM; 320,000 tested, 0.9% active;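 active = inhibition above the mean inhibition of all tested compounds plus 3 SD, computed separately for each screening campaign, cut at about 15% in these data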
UBC13 inh: human UBC13 polyubiquitination inhibition. P61088. UBC13 polyubiquitin chain formation, TR-FRET. inhibition, % at 20 µM. 330,000 tested, 0.47% active. AID 485273; in the data active = inhibition above about 45%, passing the limit was not always enough; inconclusive = no clear call, values can overlap the other calls
AI-2 QS mod: modulates the Vibrio harveyi AI-2 quorum sensing system; activity change, % at 7.5 µM; Vibrio harveyi JMH597 AI-2 luminescence/OD600 ratio, 9 h; active compounds read low; strain lacks LuxN and CqsS sensors; 0 = neutral-control median; AID 2094; 300,000 tested, 0.4% active; in the data active = activity change below about -75%, passing the limit was not always enough; inconclusive = no clear call, values can overlap the other calls;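 note: luminescence divided by OD600 gain over 9 h not by final OD600 alone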
T cruzi repl: T. cruzi replication inhibition; inhibition, % (concentration not given with the values); 300,000 tested, 1.4% active; AID 1885; T. cruzi beta-gal in NIH3T3, luminescence, 90 h;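 active = mean inhibition across valid replicates above about 55%, limit read from the data; inconclusive = mean below that limit but half or more replicates reach it; inactive = mean below it, under half of replicates reach it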;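 note: signal also drops with host cell toxicity which is not excluded here; 0% = plate median of DMSO wells and 100% = zero luminescence signal; higher percent means less beta-gal luminescence so fewer parasites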
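Assay system: NIH/3T3 host cells with β-galactosidase reporter T. cruzi; input: 5,000 host fibroblasts per well; compound: single 50 nL compound addition per well in DMSO; timing: ≥90 h infection period, 3 h prior cell attachment; measured by: GalScreen β-gal luminescence, detergent lysis, 60 min; evaluation: percent inhibition of parasite-derived β-gal signal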
pCIP destab: p/CIP protein destabilization; Q05BA5; F442A p/CIP-EGFP cells, EGFP fluorescence, 16 h; decrease of EGFP signal, % at 10 µM; 290,000 tested, 0.01% active; AID 1984;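 active = EGFP signal decrease of at least 30% at 10 µM or well 3 SD below plate mean, unless failing retest; inactive = the rest, including hits failing retest or dose response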
PP1 confirm: human PP1 phosphatase inhibition, confirmation | shares compounds with PP1 counter | purified PP1alpha, OMFP substrate fluorescence | inhibition, % at 6.7 µM | 1,900 tested, 52% active;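 active = mean PP1 inhibition above a set limit taken from the earlier primary screen, cut at about 15% in these data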
PP5 inh counter: counter-screen for PP1 inhibitors: human PP5 phosphatase inhibition | shares compounds with PP1 counter | purified PP5c, OMFP fluorescence | inhibition, % at 6.7 µM | 1,900 tested, 4% active | AID 2360;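 active = mean PP5 inhibition over triplicate wells above about 9.5% taken from the earlier PP1 screen, limit read from the data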
Active calls of the source: *; ? = inconclusive; . = no result given. Shown are actives, neighbours in structure and some others; about 2.8% of the full set was active somewhere.

SMILES	PP1 counter	UBC13 inh	AI-2 QS mod	T cruzi repl	pCIP destab	PP1 confirm	PP5 inh counter
O=C(NC1CCSc2ccccc21)c1ccc(C(F)(F)F)cc1 (stereo unspecified)	-1	4	5	9	-11	.	.
CCOc1cc(/C=N/n2cnnc2)ccc1OC(=O)c1cccc([N+](=O)[O-])c1	4	-2	30	-9	6	.	.
O=C(Nc1ccc(Cl)cc1)c1ccc(-c2ccccn2)s1	3	1	16	23	-13	.	.
COc1ccccc1CNC(=O)c1ccc2nc3[nH]c4ccccc4c3nc2c1	21*	-18	-6	25	-161	23*	-2
O=C(N/N=C/c1cccc([N+](=O)[O-])c1)c1cccc2cc[nH]c12	-2	-1	-4	-11	-3	.	.
Cc1cc(NCCCN2CCOCC2)n2ncc(-c3ccccc3)c2n1	-1	8	22	29	-1	.	.
Cc1ccc(NC(=O)Cn2nc(C(=O)Nc3ccc(C)cc3)ccc2=O)cc1	21*	-12	35	-5	-4	22*	-3
Cc1ccc2nc(N3C(=O)C(O)=C(C(=O)c4ccco4)C3c3ccc(C)o3)sc2c1 (stereo unspecified)	26*	-1	50	-7	-5	25*	0
Cc1ccc(-c2noc(CNc3ccccc3)n2)cc1	5	10	?	-5	-7	.	.
COc1ccc(C(=O)c2sc3nc(-c4ccccc4)ccc3c2N)cc1OC	20*	-4	23	21	-32	13	-4
Cc1ccccc1-n1ccnc1SCC(=O)NCC1CCCO1 (stereo unspecified)	-5	-5	10	-5	-12	.	.
COc1ccc(CNS(=O)(=O)c2ccc3c(c2)NC(=O)C(C)S3)cc1 (stereo unspecified)	2	-9	14	0	-11	.	.
CC(=O)N1N=C(c2ccccc2OC(=O)/C=C/c2ccccc2)CC1c1ccccc1 (stereo unspecified)	21*	-1	14	-23	-8	0	0
CCCCCCCCCCn1c2c(c(=N)c3c1CCC3)CCC2	21*	62*	30	68*	-13	2	-2
COc1ccccc1NC(c1cccnc1)c1ccc2cccnc2c1O (stereo unspecified)	18*	0	20	40	1	19*	-3
COc1ccc(NS(=O)(=O)c2ccc(N/N=C(\C)c3ccncc3)c([N+](=O)[O-])c2)cc1	24*	-35	16	53	-11	16*	6
COc1ccc(-n2nc([N+](=O)[O-])c(=NCCc3ccccc3)n2O)cc1	-3	-7	37	31	2	.	.
O=C(/C=C/c1ccc(Br)cc1)c1ccc(NC(=O)c2ccco2)cc1	22*	1	20	-30	-1	22*	1
O=[N+]([O-])c1ccc(N2N=C(c3ccco3)CC2c2ccccc2)cc1 (stereo unspecified)	19*	-93	24	13	-1	2	-4
CC(c1ccccc1)n1c(CCCO)nc2ccccc21 (stereo unspecified)	.	-3	16	5	-6	.	.
COc1ccc(C(=O)Nc2ccc(Cl)cc2C(=O)N2CCCC(C)C2)cc1 (stereo unspecified)	60*	2	13	-3	-4	-1	-1
CCCCCCSc1cc(-c2nc3ccc(C)cn3c2NCc2ccccc2)ccc1OC	21*	14	4	37	.	9	4
Cn1ccnc1C(OC(=O)c1ccccc1)C(F)(F)F (stereo unspecified)	0	0	20	12	7	.	.
CN(c1ccccc1)c1cc(=O)[nH]c(=O)[nH]1	-2	-18	5	-8	0	.	.
Cc1cc(S(=O)(=O)NCC2CCCO2)c(C)cc1Br (stereo unspecified)	0	8	19	7	8	.	.
SMILES	PP1 counter	UBC13 inh	AI-2 QS mod	T cruzi repl	pCIP destab	PP1 confirm	PP5 inh counter
CNC(=O)c1cc(-c2ccc(Cl)cc2)n(-c2ccccc2)n1	-2	-2	11	5	11	.	.
Cc1ccc(S(=O)(=O)Nc2cccc(-n3cnnn3)c2)cc1C	3	-5	6	-2	-16	.	.
O=[N+]([O-])c1ccc(-c2ccc(C=Nc3cccc4ccccc34)o2)cc1	3	-28	38	-13	-22	.	.
O=C(N/N=C/c1ccc(-c2ccc(S(=O)(=O)Nc3ncccn3)cc2)o1)c1cc2ccccc2cc1O	21*	-18	13	-14	-5	16*	-1
C#CCOCCOCCOCCNc1nc(N2CCN(C(=O)C(Cc3ccc(O)cc3)n3cc(C(N)CC(C)C)nn3)CC2)nc(N2CCN(C(=O)C(Cc3cc4ccccc4[nH]3)n3cc(C(N)C(C)CC)nn3)CC2)n1 (stereo unspecified)	20*	77*	21	-7	-1	-24	-4
CC(NC(=O)c1ccccc1Cl)C(=O)OCc1cn2cc(Cl)ccc2n1 (stereo unspecified)	.	-3	.	.	.	.	.
COc1ccc(-c2cn(-c3ccc(OC)cc3)c3[n+]2-c2ccccc2CC3)cc1	0	-3	19	37	-9	.	.
COc1ccc(/C=C/C(=O)O)cc1S(=O)(=O)NCC1CCCO1 (stereo unspecified)	2	0	10	-17	-10	.	.
O=C(NCc1ccncc1)C(=O)N/N=C/c1ccc(OCc2ccccc2)cc1	38*	-3	7	3	-11	32*	5
N#Cc1cnc(N)c(Br)c1	-4	9	29	-9	-10	.	.
CCOc1ccccc1NC(=O)COC(=O)Cc1ccc(-c2ccccc2)cc1	21*	-1	5	-5	-1	16*	-3
